pIC50: −log10 of the molar value.
Columns and labels:
[1] = target: Aldo-keto reductase family 1 member B1 (Rattus norvegicus) (UniProt P07943); assay: Inhibition of aldose reductase in rat lens homogenate at 100 uM
How it was run: (§1)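 Crude enzyme was supernatant of rat lens homogenate. Reaction was started with NADPH at 30 °C, run 30 min and stopped with HCl. NADP was converted to a fluorescent product with NaOH/imidazole at 60 °C for 20 min. Read-out was fluorescence at ex 360/em 460 nm.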

[2] = target: Aldo-keto reductase family 1 member B1 (Rattus norvegicus, UniProt P07943); assay: Inhibition of aldose reductase in rat lens homogenate; how it was run: as §1
[3] = target: Aldo-keto reductase family 1 member B1 (Rattus norvegicus) (UniProt P07943); assay: Inhibition of aldose reductase in rat lens homogenate at 30 uM; how it was run: as §1

Compound | inhibition [1] [%] | pIC50 [2] | inhibition [3] [%]
COc1cc([C@H]2c3c(cc(OC)c(O)c3OC)C[C@@H](CO)[C@@H]2CO)cc(OC)c1O | 10 | < 4.00 | –
CC1(C)C(=O)CC[C@]2(C)[C@H]3CC=C4[C@@H]5C[C@](C)(C(=O)O)C[C@H](O)[C@]5(C)CC[C@@]4(C)[C@]3(C)CC[C@@H]12 | 25 | < 4.00 | –
CC1(C)CC[C@]2(C)CC[C@]3(C)C(=CC[C@@H]4[C@@]5(C)CCC(=O)C(C)(C)[C@@H]5CC[C@]43C)[C@@H]2C1 | 3 | < 4.00 | –
COc1cc([C@H]2c3c(cc(OC)c(O)c3OC)C[C@@H](CO)[C@@H]2CO)ccc1O | 24 | < 4.00 | –
CC1(C)[C@@H](O)CC[C@]2(C)[C@H]3CC=C4[C@@H]5C[C@](C)(C(=O)O)C[C@@H](O)[C@]5(C)CC[C@@]4(C)[C@]3(C)CC[C@@H]12 | – | 4.59 | –
Oc1cc(O)c2c(c1)O[C@H](c1ccc(O)c(O)c1)[C@H](O)C2 [(-)-EPICATECHIN] | – | < 4.52 | 41
CC(=O)OC[C@]12[C@@H](OC(=O)c3ccccc3)C[C@@H]3[C@@H](OC(C)=O)[C@]1(OC3(C)C)[C@H](C)C[C@H](OC(C)=O)[C@@H]2O [CELAHIN C] | – | 4.02 | –
Oc1cc(O)c2c(c1)O[C@H](c1ccc(O)c(O)c1)[C@@H](O)C2 [CIANIDANOL] | – | < 4.52 | 38
Oc1cc(O)c2c(c1)O[C@H](c1cc(O)c(O)c(O)c1)[C@H](O)C2 [EPIGALLOCATECHIN] | – | < 4.52 | 19
COc1cc([C@H]2c3cc(O)c(OC)cc3C[C@@H](CO)[C@@H]2CO)ccc1O [ISOLARICIRESINOL] | 36 | < 4.00 | –
O=c1c2cc(O)c(O)cc2oc2cc(O)c([C@@H]3O[C@H](CO)[C@@H](O)[C@H](O)[C@H]3O)c(O)c12 [MANGIFERIN] | – | 5.49 | –
CC1(C)[C@@H](O)CC[C@]2(C)[C@H]3CC=C4[C@@H]5C[C@](C)(C(=O)O)C[C@H](O)[C@]5(C)CC[C@@]4(C)[C@]3(C)CC[C@@H]12 [MAYTENFOLIC ACID] | – | 4.14 | –
Cc1c(O)c(O)cc2c1CC[C@H]1[C@@]2(C)CC[C@@]2(C)[C@@H]3C[C@@H](C)C(=O)[C@@H](O)[C@]3(C)CC[C@]12C [REGEOL A] | – | 4.52 | –
C[C@@H]1[C@@]23CC[C@H]4[C@@](C)(CC[C@@]5(C)[C@@H]6C[C@](C)(C(=O)O)CC[C@]6(C)CC[C@]45C)[C@@H]2CC[C@@]1(O)OC3 [SALASPERMIC ACID] | 2 | < 4.00 | –
CC1=C(O)C(=O)C=C2C1=CC=C1[C@@]2(C)CC[C@@]2(C)[C@@H]3C[C@@H](C)C(=O)[C@@H](O)[C@]3(C)CC[C@]12C [TINGENIN B] | – | 5.15 | –
CC1=C(O)C(=O)C=C2C1=CC=C1[C@@]2(C)CC[C@@]2(C)[C@@H]3C[C@@H](C)C(=O)C[C@]3(C)CC[C@]12C [TINGENONE] | – | 4.89 | –
CC1(C)CC[C@]2(C)CC[C@]3(C)C(=CC[C@@H]4[C@@]5(C)CC[C@H](O)C(C)(C)[C@@H]5CC[C@]43C)[C@@H]2C1 [beta-AMYRIN] | 6 | < 4.00 | –

Further lines, with some results ahead:

inhibition [1] [%] | pIC50 [2] | Compound | inhibition [3] [%]
8 | < 4.00 | C[C@H]1C(=O)CC[C@@H]2[C@]1(C)CC[C@H]1[C@@]2(C)CC[C@@]2(C)[C@@H]3CC(C)(C)CC[C@]3(C)C[C@H](O)[C@]12C | –
– | 4.01 | C[C@H]1C(=O)CC[C@@H]2[C@]1(C)CC[C@H]1[C@@]2(C)CC[C@@]2(C)[C@@H]3C[C@](C)(CO)CC[C@]3(C)CC[C@]12C [3-OXO-29-HYDROXYFRIEDELANE] | –
26 | < 4.00 | C[C@@H]1[C@H]2C3=CC[C@@H]4[C@@]5(C)CCC(=O)C(C)(C)[C@@H]5CC[C@@]4(C)[C@]3(C)CC[C@@]2(C)[C@@H](O)C[C@H]1C(=O)O [DEMETHYLREGELIN] | –
44 | < 4.00 | C[C@H]1C(=O)CC[C@@H]2[C@]1(C)CC[C@H]1[C@@]2(C)CC[C@@]2(C)[C@@H]3C[C@](C)(C(=O)O)CC[C@]3(C)CC[C@]12C [MAYTENOIC ACID] | –
19 | < 4.00 | C[C@@H]1[C@@]23CC[C@H]4[C@@](C)(CC[C@@]5(C)[C@@H]6C[C@](C)(C(=O)O)CC[C@]6(C)CC[C@]45C)[C@@H]2C[C@@H](O)[C@]1(O)OC3 [ORTHOSPHENIC ACID] | –
27 | < 4.00 | C[C@@H]1[C@H]2C3=CC[C@@H]4[C@@]5(C)CC[C@H](O)C(C)(C)[C@@H]5CC[C@@]4(C)[C@]3(C)CC[C@@]2(C)[C@@H](O)C[C@H]1C(=O)O [TRIPTERYGIC ACID A] | –
– | 4.85 | CC1=C2CC[C@H]3[C@@](C)(CC[C@@]4(C)[C@@H]5C[C@@H](C)C(=O)[C@@H](O)[C@]5(C)CC[C@]34C)[C@@H]2C[C@H](O)C1=O [TRIPTOCALLINE A] | –
48 | 4.00 | C[C@H]1C(=O)[C@H](O)C[C@@H]2[C@]1(C)CC[C@H]1[C@@]2(C)CC[C@@]2(C)[C@@H]3C[C@](C)(C(=O)O)CC[C@]3(C)CC[C@]12C [WILFOLIC ACID C] | –

Reference: ChEMBL document CHEMBL1146592, “Structures of new friedelane-type triterpenes and eudesmane-type sesquiterpene and aldose reductase inhibitors from Salacia chinensis” (J Nat Prod, 2003)
